The values below come from ChEMBL document CHEMBL4513216, “Probing the Open Global Health Chemical Diversity Library for Multistage-Active Starting Points for Next-Generation Antimalarials” (ACS Infect Dis, 2020).

The series in a line: Toxicity liver stage against HepG2, at 10uM. The class given is cell-based. Set-up: test concentration 10 uM, cell line HepG2-A16-CD81EGFP. The note with it: human, HepG2-A16-CD81EGFP cells; read-out: INHIBITION
Summed up: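 Uninfected HepG2-A16-CD81EGFP cells, 3 × 10^3 per well, 1536-well, plated on prespotted compound at 10 μM final, parasite-free screening media added to match infected plates; puromycin 10 μM positive, DMSO 0.5% negative; run in parallel with 48 h PbLuc assay at 37 °C, 5% CO2; viability by CellTiter-Glo luminescence, normalized to controls.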
As for `O=C(c1ccncc1)N1CCC2(CC1)CC(Oc1cccnc1)CO2` (stereo unspecified), the cytotoxicity at 10 µM was -3.66%.
On to `CNC(=O)c1ccc(C(=O)N2CCCCC2Cn2cc(C)cn2)cn1` (stereo unspecified), for which the cytotoxicity at 10 µM is -3.54%.
To `CC(O)C1CCN(C(=O)Nc2nc(-c3ccccc3)ns2)CC1` (stereo unspecified) belongs -135%; to `COCC(=O)N1CCC2(CC1)NC(=O)[C@H]1CN(C(=O)N(C)C)C[C@H]12`, 7%.
Consider `c1cn(-c2ccc(CN3CCCC3)cc2)c(-c2cc3n(n2)CCNC3)n1`, for which the cytotoxicity at 10 µM is -14.3%.
To `CCCS(=O)(=O)NC1CCN(c2nnc(C)c(C)c2C#N)CC1` belongs 3.28%.
Consider `Cc1cnn(CC2CCCCN2C(=O)c2cc(C(N)=O)cs2)c1` (stereo unspecified), for which the cytotoxicity at 10 µM was determined as 2.02%.
To `c1csc(CNc2ccccc2Cn2cncn2)c1` belongs 11.5%.
For `O=C(Nc1ccc(-c2ccccc2)cn1)C1CCN(C(=O)C2CC2)CC1`, the cytotoxicity at 10 µM is -14.8%.
Turning to `CC(=O)N1CC[C@H]2OCC[C@@H](C(=O)NCc3ccco3)[C@@H]2C1`, the cytotoxicity at 10 µM was -77.4%.
Take `CCN1CCCC(C)(C(=O)NCCc2nnc(C)[nH]2)C1` (stereo unspecified): the cytotoxicity at 10 µM was determined as 1.1%.
To `Cn1nccc1-c1nnn2c1COCC(CNC1CCOCC1)C2` (stereo unspecified) belongs -103%; to `Cc1csc(NC(=O)c2ccc(NC(=O)N3CCOCC3)cc2)n1`, 1.11%.
To `CCOC(=O)C1CCCN(Cc2cc(C#N)n(C)c2C)C1` (stereo unspecified) belongs 0.0308%.
To `Cc1noc(C)c1CN(C)CC(c1cccs1)N1CCOCC1` (stereo unspecified) belongs -4.98%.
In the case of `O=c1cc(-c2ccc(F)cc2)nc2n1CCCCC2`, the cytotoxicity at 10 µM is -1.91%.
To `COc1ccc(-c2cc(C3CCCNC3)ccn2)cc1` (stereo unspecified) belongs 0.288%.
Turning to `COc1ccc(C2CCCN2C(=O)NCCCn2cccn2)cc1` (stereo unspecified), the cytotoxicity at 10 µM was 7.53%.
To `CC1CCCN(Cc2ccc(CNC(=O)NCc3ccon3)cc2)C1` (stereo unspecified) belongs -10%; to `CCN(CC)S(=O)(=O)c1cc2c3c(c1)c(C)cc(=O)n3CCC2`, 2.85%; to `CCNC(=O)CN(CC)C(=O)c1cccc(Nc2cnn(C)c2)c1`, 7.68%.
Consider `O=C(CN1C(=O)CCC1=O)N1Cc2cncnc2C1`, for which the cytotoxicity at 10 µM was -8.33%.
To `COc1ccc2c(c1)CCCN2Cc1nc(C)c(C)o1` belongs 4.74%.
As for `COc1ccc(CNCC(C)Oc2ccccn2)cc1Cl` (stereo unspecified), the cytotoxicity at 10 µM was 7.36%.
On to `CCN1CC2(CCN(CCOc3ccc(F)cc3)CC2)CC1=O`, for which the cytotoxicity at 10 µM came out at 8.12%.
To `COCCn1ccnc1CN(Cc1ccccn1)CC(C)C` belongs 4.96%.
To `CCCN1CCCC2(CCN(Cc3noc(C4CCCC4)n3)C2)C1=O` (stereo unspecified) belongs 0.603%; to `NC(=O)c1ccc(C2CN(Cc3ccc(F)cc3)CCO2)nc1` (stereo unspecified), 18.6%.
In the case of `CCN(CC)S(=O)(=O)N1CCCC(c2cccc(C(=O)O)c2)C1` (stereo unspecified), the cytotoxicity at 10 µM was -10%.
To `CC(=O)NCCc1ccc(C(=O)N2CCCC2c2cnn(C)c2)cc1` (stereo unspecified) belongs -4.74%.
To `CC(C)N1C(=O)CN(CCOCCO)CC1(C)C` belongs 1.94%; to `Cn1cc(N2C[C@@H]3CN(Cc4ccccn4)C[C@@H]3C2=O)cn1`, -95.6%.
As to `Cc1cccc(C(C(=O)N2CCN(C(=O)c3ccc[nH]3)CC2)N(C)C)c1` (stereo unspecified), the cytotoxicity at 10 µM is -7.55%.
To `COCCN(CC1CCCN(C2Cc3ccccc3C2)C1)C(=O)CO` (stereo unspecified) belongs -6.93%; to `Cc1csc(CNC(=O)NCC(O)c2ccc(F)cc2)n1` (stereo unspecified), 12.1%.
As for `CCNC(=O)[C@@H]1C[C@@H](NC(=O)CSC)CN1Cc1ccncc1`, the cytotoxicity at 10 µM was -1.87%.
To `O=C(c1ccc2c(c1)OCO2)N1CCC(C(=O)O)(c2ccccc2)CC1` belongs 7.33%; to `C[C@H]1C[C@H]2CN(C(=O)C3=CCCCC3)CC[C@H]2O1`, 4.76%; to `CCc1cc(C)c(C(=O)N2CCCC(c3nnn[nH]3)C2)o1` (stereo unspecified), 1.02%.
To `CC/C(C)=C/CCN1CCN(C)C2(CCNC(=O)CC2)C1` (stereo unspecified) belongs -48.2%; to `CC(C)(C)c1cc(=O)[nH]c(-c2ccccc2CN2CCCCCC2)n1`, -42%; to `CN(C)S(=O)(=O)N1CC[C@]2(C[C@@H](Oc3cccnc3)CO2)C1`, -76.3%.
Regarding `CNC(=O)[C@@H](c1ccccc1OC)N1CCC[C@H]1C(=O)N1CCC1`, the cytotoxicity at 10 µM is 1.44%.
Turning to `c1ccc2sc(CN3CCCC3c3noc(C4CC4)n3)nc2c1` (stereo unspecified), the cytotoxicity at 10 µM was -9.88%.
Regarding `OCC1CCCCN1c1ccc(-c2nc(-c3ccccc3F)no2)cn1` (stereo unspecified), the cytotoxicity at 10 µM worked out at 51.2%.
To `Cc1cnn(C2CCCN(C(=O)CCc3cnn(C)c3)C2)c1` (stereo unspecified) belongs -11.1%.
Turning to `O=C(O)c1cc(-c2ccccc2)ns1`, the cytotoxicity at 10 µM was 1.91%.
To `Cc1ccc(NC(=O)c2nc3c(s2)CCCN3C(C)C)cn1` belongs 0.93%; to `CC(C)n1cc(S(=O)(=O)N2CCSCC2)cn1`, 6.64%; to `CC(Cn1cccn1)NCc1csc(-c2ccccc2)n1` (stereo unspecified), -13.4%.
To `Cn1ccnc1CN1CCc2ncnc(N3CCCC3)c2CC1` belongs -142%; to `Cc1cc(CN(C)Cc2csc(-c3ccc(C(C)C)cc3)n2)no1`, 41.1%; to `Cc1cnc(N2CCC[C@@H]3CN(S(C)(=O)=O)C[C@@H]32)nc1`, 9.34%.
To `Cc1cnc(CNC(=O)N(CCCO)C2CCc3ccccc32)s1` (stereo unspecified) belongs -17.2%; to `CSc1nc(N)cc(N2C[C@H]3CC[C@@H](C2)N(Cc2cscn2)C3=O)n1`, -12%.
`O=C(CC1CC1)N1CC[C@@H]2[C@H](CC1)N(Cc1cccnc1)CCS2(=O)=O`: the cytotoxicity at 10 µM was determined as 5.96%.
As for `CC(C)c1noc(CC[C@@H]2CCCN3CCCC[C@H]23)n1`, the cytotoxicity at 10 µM was -0.143%.
To `COc1ccc(C(=O)N2CCCCC2c2nc(C)cs2)nn1` (stereo unspecified) belongs -6.77%.
On to `c1coc(CN2CCn3c(nc4ccccc43)C2)c1`, for which the cytotoxicity at 10 µM was found to be 21.8%.
Take `CC(=O)N1CCC(N2CC[C@H](c3nc4cc(C)ccc4o3)C2)CC1`: the cytotoxicity at 10 µM is 2.84%.
To `CCC(CC)c1cc(C(=O)N2CCN(C(C#N)C(C)C)CC2)on1` (stereo unspecified) belongs 1.87%.
As to `CNC(=O)[C@H]1C[C@H]2CN(C(=O)NCCc3ccccc3)C[C@@H]1O2`, the cytotoxicity at 10 µM came to 2.89%.
To `O=C(NCc1nnc2n1CCCCC2)N(Cc1ccccn1)C1CC1` belongs 2.46%; to `Cn1nc(C(=O)NCc2ccc(OC3CCCCC3)nc2)ccc1=O`, 21.3%; to `Cc1cnn(C2CCCN(C(=O)c3cc(C4CC4)on3)C2)c1` (stereo unspecified), -11.4%.
To `COCCOc1ccc(NC(=O)C2CCCN(C(N)=O)C2)cn1` (stereo unspecified) belongs -8.9%; to `CC(Cn1cncn1)NC(=O)Nc1ccc(COC2CCCC2)cc1` (stereo unspecified), -1.47%.
As for `OC1(CN2CCC(Cc3ccccc3)CC2)CCC1`, the cytotoxicity at 10 µM was -8.26%.
To `CN(CCc1ccccn1)C(=O)Nc1cccnc1N1CCCC1` belongs -27.2%.
With `CCN(CC1CN(Cc2c(C)noc2C)CCO1)c1cccnn1` (stereo unspecified), the cytotoxicity at 10 µM is -7.99%.
Regarding `CN(C)C(=O)C1CCN(C2CCN(CC3CCC3)CC2)CC1`, the cytotoxicity at 10 µM was 2.82%.
Turning to `CN1CCC(N(C)c2ccccc2CNCc2ccco2)CC1`, the cytotoxicity at 10 µM is -9.05%.
Consider `Cc1nc(C)n(CC2CCCCN2CC(=O)N(C)Cc2ccco2)n1` (stereo unspecified), for which the cytotoxicity at 10 µM stood at 2.65%.
To `COCCOc1ccc(C(=O)N[C@@H]2CNCCC[C@H]2O)cc1` belongs 4.67%; to `CNc1nc(N2CCN(C)C(CCO)C2)nc2c1CCC2` (stereo unspecified), 2.66%; to `CC(C)c1nc2cc(NC(=O)Cn3ccc(=O)[nH]c3=O)ccc2o1`, 1.73%.
To `COc1cccc(NC(=O)C2CC(=O)n3cnnc3S2)c1` (stereo unspecified) belongs 2.27%; to `Cc1nc(C2CCCN2Cc2ncc(C(C)C)o2)no1` (stereo unspecified), 4.31%.
For the molecule `COc1cccc(COCC(=O)N2CCCC(n3ccnc3C)C2)c1` (stereo unspecified), the cytotoxicity at 10 µM is -7.77%.
To `O=C1NCCN1CCNc1cc(-c2ccccc2)nc2ccnn12` belongs -10.7%; to `CCC(CC)CS(=O)(=O)NC(=O)C1CCC1`, -6.8%; to `CC(=O)N(C)CC(=O)NC(CC(C)C)c1cccs1` (stereo unspecified), -1.49%.
To `COc1ccc2c(=O)n(CC3CCNC3)ccc2c1OC` (stereo unspecified) belongs 5.76%.
In the case of `CS(=O)(=O)N[C@@H]1CCO[C@]2(CCN(C(=O)c3cscn3)C2)C1`, the cytotoxicity at 10 µM was -67.2%.
To `Cc1csc(CN2CCC[C@]3(C[C@@H](Oc4ccccn4)CO3)C2)n1` belongs -141%.
To `O=C(NCC(F)F)c1ccc(S(=O)(=O)NCCc2cn[nH]c2)cc1` belongs 5.5%; to `CC(C)=CCN1CCc2onc(-c3ccc(F)c(F)c3)c2C1`, 5.67%.
Take `Cc1ccc(C(=O)N2CCC3(CC2)CC(c2cnn(C)c2)CO3)cn1` (stereo unspecified): the cytotoxicity at 10 µM is -69.5%.
To `Cc1nc(C2CCCN2CC(=O)Nc2c(C)n[nH]c2C)no1` (stereo unspecified) belongs 1.65%; to `Cc1cnn(CC2CN(CCN3CCCC3=O)CCO2)c1` (stereo unspecified), -9.7%.
To `Oc1nc(N2CCOCC2)nc2c1CCN(Cc1cccc(F)c1)CC2` belongs -8.08%.
For the molecule `Cn1cc2c(n1)C(COCC1CC1)CN(Cc1ccccn1)C2` (stereo unspecified), the cytotoxicity at 10 µM was -1.8%.
To `Cc1nc(CN2CCN(Cc3nccn3C)CC2)no1` belongs 3.44%; to `Cc1cc(C)cc(CN2CCN(C(=O)CCc3n[nH]c(C)n3)CC2=O)c1`, 0.108%; to `Cc1cnn(CC2CCCN2Cc2nnc(Cc3ccccc3)o2)c1` (stereo unspecified), -11.7%.
To `Cc1nc(C)n(C2CCCN(C(=O)CCn3ccnn3)C2)n1` (stereo unspecified) belongs -0.649%.
